The source of these data is ChEMBL document CHEMBL5120805, “Autoxidation of a C2-Olefinated Dihydroartemisinic Acid Analogue to Form an Aromatic Ring: Application to Serrulatene Biosynthesis” (2022).

≈ marks a conversion by molar mass, not a printed value. Where only a bound is given, the exact number is not on record here.

Type in all cases: functional
Experiment [1] deals with Staphylococcus aureus. Kind of experiment: Antimicrobial activity against Staphylococcus aureus JE2 ssessed as reduction in bacterial growth and measured for 24 hrs by resazurin dye based broth microdilution method. An outline of the steps: (§1)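 Overnight cultures diluted to ~1 × 10^5 CFU/mL and exposed to compounds (DMSO stocks at 10 mg/mL) over 0.048–100 μg/mL final. Incubated standing in lysogeny broth at 37 °C for 24 h. Resazurin then added, 1 h further incubation, and MIC read from colour change.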

Experiment [2] concerns Pseudomonas aeruginosa. Nature of the experiment: Antimicrobial activity against Pseudomonas aeruginosa PA14 assessed as reduction in bacterial growth and measured for 24 hrs by resazurin dye based broth microdilution method. An outline of the steps:
as §1

The subject of experiment [3] is Cryptococcus neoformans. Kind of experiment: Antimicrobial activity against Cryptococcus neoformans H99 assessed as reduction in […] growth and measured for 48 hrs by resazurin dye based broth microdilution method. The essentials:
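Cells from overnight growth diluted to ~1 × 10^5 CFU/mL in sabouraud dextrose broth. Compounds from 10 mg/mL DMSO stocks tested at 0.048–100 μg/mL. Plates incubated standing at 37 °C for 48 h, then resazurin added for a further 24 h. MIC taken from colour change.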

`CO[C@@H]1[C@@H](OC(N)=O)[C@@H](O)[C@H](Oc2ccc3c(O)c(NC(=O)c4ccc(O)c(CC=C(C)C)c4)c(=O)oc3c2C)OC1(C)C` [NOVOBIOCIN]: the minimal inhibitory concentration (MIC) in experiment [1] was less than 0.19 mg/L.
Regarding `Cc1ccc2c(c1)[C@H]([C@@H](C)C=O)CC[C@H]2C`, the MIC in experiment [1] was greater than 100 mg/L; in experiment [2] it was greater than 100 mg/L; in experiment [3] it was 100 mg/L (≈ 462 µM).
As to `CC(C)=CCC[C@H](C)[C@@H]1CC[C@@H](C)c2ccc(C)cc21`, the minimum inhibitory concentration (MIC) in experiment [1], in experiment [2] and in experiment [3] was greater than 100 mg/L throughout.
Take `COC=CC[C@H](C)[C@@H]1CC[C@@H](C)[C@@H]2CCC(C)=C[C@@H]21` (mixture of isomers): the MIC in experiment [1], in experiment [2] and in experiment [3] was greater than 100 mg/L throughout.
For the compound `CC(=O)OCCC[C@H](C)[C@@H]1CC[C@@H](C)[C@@H]2CCC(C)=C[C@@H]21`, the MIC in experiment [1] was greater than 100 mg/L; in experiment [2], greater than 100 mg/L; in experiment [3], 12.5 mg/L (≈ 42.7 µM).
As for `CC1=C[C@H]2[C@@H](CC1)[C@H](C)CC[C@H]2[C@@H](C)CCCO`, the results for the minimum inhibitory concentration (MIC) in experiment [1], in experiment [2] and in experiment [3] were 12.5 mg/L (≈ 49.9 µM), greater than 100 mg/L and greater than 100 mg/L, respectively.
For the compound `CC1C[C@@H]2OO[C@H]1[C@@H]1[C@H]([C@@H](C)C(=O)O)CC[C@@H](C)[C@@H]12` (stereo partly specified), the MIC in experiment [1], in experiment [2] and in experiment [3] was greater than 100 mg/L in each case.
For `C#COC(=O)[C@H](C)[C@@H]1CC[C@@H](C)[C@@H]2CCC(C)=C[C@@H]21`, the MIC in experiment [1], in experiment [2] and in experiment [3] was greater than 100 mg/L each time.
Regarding `Cc1ccc2c(c1)[C@H]([C@@H](C)CO)CC[C@H]2C`, the MIC is greater than 100 mg/L in experiment [1], greater than 100 mg/L in experiment [2] and no less than 100 mg/L in experiment [3].
As for `COC=C[C@H](C)[C@@H]1CC[C@@H](C)[C@@H]2CCC(C)=C[C@@H]21` (mixture of isomers), the figures for the MIC in experiment [1], in experiment [2] and in experiment [3] were 12.5 mg/L, greater than 100 mg/L and 50 mg/L, respectively.
Regarding `Cc1ccc2c(c1)[C@H]([C@@H](C)C(=O)O)CC[C@H]2C`, the MIC in experiment [1] was greater than 100 mg/L; in experiment [2], greater than 100 mg/L; in experiment [3], 100 mg/L (≈ 430 µM).
Regarding `CC1=C[C@H]2[C@@H](CC1)[C@H](C)CC[C@H]2[C@@H](C)C(=O)O`, the MIC in experiment [1] was 100 mg/L (≈ 423 µM); in experiment [2], greater than 100 mg/L; in experiment [3], 25 mg/L (≈ 106 µM).
Take `CC1=C[C@H]2[C@@H](C=C1)[C@H](C)CC[C@H]2[C@@H](C)CCCO`: the minimum inhibitory concentration (MIC) in experiment [1] was 50 mg/L (≈ 201 µM); in experiment [2], greater than 100 mg/L; in experiment [3], greater than 100 mg/L.
Turning to `CC1=C[C@H]2[C@@H](C=C1)[C@H](C)CC[C@H]2[C@@H](C)C=O`, the MIC in experiment [1], in experiment [2] and in experiment [3] was greater than 100 mg/L in each case.
Consider `CC(C)=CC=C[C@H](C)[C@@H]1CC[C@@H](C)c2ccc(C)cc21`, for which the MIC in experiment [1], in experiment [2] and in experiment [3] was greater than 100 mg/L in each case.
Turning to `CC(=O)OCCC[C@H](C)[C@@H]1CC[C@@H](C)[C@@H]2C[C@@H](O)C(C)=C[C@@H]21`, the MIC is greater than 100 mg/L in experiment [1], greater than 100 mg/L in experiment [2] and 25 mg/L (≈ 81 µM) in experiment [3].
As to `C[C@@H]1[C@H](O)[C@@H](C)/C=C/C=C/C=C/C=C/C=C/C=C/C=C/[C@H](O[C@@H]2O[C@H](C)[C@@H](O)[C@H](N)[C@@H]2O)C[C@@H]2O[C@](O)(C[C@@H](O)C[C@@H](O)[C@H](O)CC[C@@H](O)C[C@@H](O)CC(=O)O[C@H]1C)C[C@H](O)[C@H]2C(=O)O` [AMPHOTERICIN B], in experiment [3], the MIC is less than 0.048 mg/L.
As to `CC1=C[C@H]2[C@@H](CC1)[C@@H]([C@H](C)C(=O)OCc1cn(CCOCCOCCOCNS(=O)(=O)c3ccc(C4=c5cc6c7c(c5Oc5c4cc4c8c5CCCN8CCC4)CCC[N+]=7CCC6)c(S(=O)(=O)[O-])c3)nn1)CC[C@@H]2C`, the MIC in experiment [1], in experiment [2] and in experiment [3] was greater than 50 mg/L in each case.
In the case of `CC1=C[C@H]2[C@@H](CC1)[C@H](C)CC[C@H]2[C@@H](C)C=O`, the MIC in experiment [1] is greater than 100 mg/L; in experiment [2] it was greater than 100 mg/L; in experiment [3] it was 12.5 mg/L (≈ 56.7 µM).
For `CC1=C[C@H]2[C@@H](C=C1)[C@H](C)CC[C@H]2[C@@H](C)C(=O)O`, the MIC in experiment [1] is greater than 100 mg/L; in experiment [2] it was greater than 100 mg/L; in experiment [3], 100 mg/L (≈ 427 µM).
`CC1=C[C@H]2[C@@H](C=C1)[C@H](C)CC[C@H]2[C@@H](C)CO`: the MIC in experiment [1] was 50 mg/L (≈ 227 µM); in experiment [2], greater than 100 mg/L; in experiment [3], 25 mg/L (≈ 113 µM).
`CC1=CC2=C([C@@H](C)C(=O)O)CC[C@@H](C)[C@@H]2CC1`: the MIC in experiment [1], in experiment [2] and in experiment [3] was greater than 100 mg/L throughout.
As to `C[C@@H]1CC[C@H]2[C@@H](C)C(=O)O[C@@H]3O[C@@]4(C)CC[C@@H]1[C@]32OO4` [ARTEMISININ], the minimum inhibitory concentration (MIC) in experiment [1] was greater than 100 mg/L; in experiment [2], greater than 100 mg/L; in experiment [3], 100 mg/L (≈ 354 µM).
With `O=C(O)c1cn(C2CC2)c2cc(N3CCNCC3)c(F)cc2c1=O` [CIPROFLOXACIN], the minimum inhibitory concentration (MIC) in experiment [1] is 12.5 mg/L (≈ 37.7 µM); in experiment [2], less than 0.04 mg/L.
For the compound `CC1=C[C@H]2[C@@H](CC1)[C@H](C)CC[C@H]2[C@@H](C)CCC=O`, the MIC in experiment [1], in experiment [2] and in experiment [3] was greater than 100 mg/L throughout.
For GENTAMICIN, the results for the MIC in experiment [1], in experiment [2] and in experiment [3] were 6.25 mg/L, 0.39 mg/L and 6.25 mg/L, respectively.
As for `Cc1ccc2c(c1)C([C@@H](C)CO)=CC[C@H]2C`, the MIC in experiment [1] was 100 mg/L (≈ 462 µM); in experiment [2] it was greater than 100 mg/L; in experiment [3] it was 50 mg/L (≈ 231 µM).
